The values that follow come from publication PMC5901702 (Journal of biomolecular screening, 2012).

For assay [1], the target named is T1, rat IDE (Rattus norvegicus, UniProt P35559).
T1 sequence (P35559 1-1019): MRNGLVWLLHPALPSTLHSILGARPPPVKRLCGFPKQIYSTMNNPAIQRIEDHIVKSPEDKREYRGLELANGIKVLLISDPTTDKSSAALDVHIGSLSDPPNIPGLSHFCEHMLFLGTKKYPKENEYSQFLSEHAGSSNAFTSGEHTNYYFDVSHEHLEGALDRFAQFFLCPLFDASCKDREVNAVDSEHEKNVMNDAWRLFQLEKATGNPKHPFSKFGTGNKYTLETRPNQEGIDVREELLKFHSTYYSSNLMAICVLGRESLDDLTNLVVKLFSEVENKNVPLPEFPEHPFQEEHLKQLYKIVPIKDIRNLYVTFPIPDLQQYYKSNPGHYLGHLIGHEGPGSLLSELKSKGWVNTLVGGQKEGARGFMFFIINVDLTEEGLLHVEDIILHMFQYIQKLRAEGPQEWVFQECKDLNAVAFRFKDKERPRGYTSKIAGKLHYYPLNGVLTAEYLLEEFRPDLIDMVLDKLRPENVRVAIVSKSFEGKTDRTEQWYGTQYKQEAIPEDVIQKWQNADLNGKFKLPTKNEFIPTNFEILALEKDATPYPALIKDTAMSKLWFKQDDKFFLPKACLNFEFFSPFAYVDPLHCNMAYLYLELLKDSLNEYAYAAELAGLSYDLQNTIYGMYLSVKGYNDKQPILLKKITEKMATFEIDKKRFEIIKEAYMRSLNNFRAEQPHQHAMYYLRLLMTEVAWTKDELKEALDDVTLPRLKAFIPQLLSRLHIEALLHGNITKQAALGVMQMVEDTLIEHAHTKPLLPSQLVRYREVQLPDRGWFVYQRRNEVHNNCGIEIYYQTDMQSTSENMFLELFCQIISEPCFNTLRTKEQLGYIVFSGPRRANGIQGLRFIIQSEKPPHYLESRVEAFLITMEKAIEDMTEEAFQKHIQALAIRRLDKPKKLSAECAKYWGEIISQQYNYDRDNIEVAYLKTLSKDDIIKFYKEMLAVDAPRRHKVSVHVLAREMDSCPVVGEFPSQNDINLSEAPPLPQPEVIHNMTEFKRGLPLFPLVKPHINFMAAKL
The experiment in a line: Kinetic analysis of rat IDE in presence of activator. The format is biochemical. Conditions: compound 100 µM; 0.1 M KPi pH 7.6; DMSO control 154.8 ± 12.26.

The target in a further assay is T2, Ste23p (Saccharomyces cerevisiae, UniProt Q06010).
T2 sequence (Q06010 1-1027): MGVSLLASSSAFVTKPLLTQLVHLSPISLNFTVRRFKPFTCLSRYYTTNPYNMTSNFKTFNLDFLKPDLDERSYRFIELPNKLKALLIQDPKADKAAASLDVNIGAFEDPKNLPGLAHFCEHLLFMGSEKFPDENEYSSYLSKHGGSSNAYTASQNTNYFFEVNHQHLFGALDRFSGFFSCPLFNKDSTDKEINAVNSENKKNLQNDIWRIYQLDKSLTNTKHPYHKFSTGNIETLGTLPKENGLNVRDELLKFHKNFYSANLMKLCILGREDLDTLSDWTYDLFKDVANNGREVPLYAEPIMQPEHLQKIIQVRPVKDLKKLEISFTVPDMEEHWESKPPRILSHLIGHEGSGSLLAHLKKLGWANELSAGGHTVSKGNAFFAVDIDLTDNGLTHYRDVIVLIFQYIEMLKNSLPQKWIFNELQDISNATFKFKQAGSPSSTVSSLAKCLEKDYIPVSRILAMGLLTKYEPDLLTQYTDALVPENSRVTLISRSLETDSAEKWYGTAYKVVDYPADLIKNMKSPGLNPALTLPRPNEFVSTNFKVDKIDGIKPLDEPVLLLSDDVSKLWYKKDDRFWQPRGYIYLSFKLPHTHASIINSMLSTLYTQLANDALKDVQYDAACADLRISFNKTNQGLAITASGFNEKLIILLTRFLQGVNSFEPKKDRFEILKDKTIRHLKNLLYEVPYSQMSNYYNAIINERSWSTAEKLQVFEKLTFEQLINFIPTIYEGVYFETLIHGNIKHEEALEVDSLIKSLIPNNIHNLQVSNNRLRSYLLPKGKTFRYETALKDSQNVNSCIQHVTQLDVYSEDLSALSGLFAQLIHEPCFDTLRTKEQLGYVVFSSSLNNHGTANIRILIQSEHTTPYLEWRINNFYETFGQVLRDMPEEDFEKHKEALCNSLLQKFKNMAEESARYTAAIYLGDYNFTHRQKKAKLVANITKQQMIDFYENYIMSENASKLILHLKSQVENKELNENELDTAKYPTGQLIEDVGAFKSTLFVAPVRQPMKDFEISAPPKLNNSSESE
The experiment in a line: Target specificity: Ste23p activity with a-factor–based peptide. The format is biochemical, yeast. The note with it: 100 µM compound; 30 °C; relative to DMSO control = 100%. The method, boiled down:
(§1)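 Single-dose specificity assay with a-factor–based fluorogenic peptide (50 µM) in 0.1 M KPi pH 7.6. Ste23p was used at 10 µg/mL and 30 °C; trypsin and pronase E at 0.5 µg/mL each under the 37 °C HTS conditions. Enzymes were preincubated 10 min with 100 µM compound. Triplicate rates were normalized by trypsin/pronase full digestion and given relative to DMSO control (100%).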

In assay [2] the target is T1, rat IDE. The experiment in a line: Dose-response of rat IDE activation. It is filed as biochemical. The note with it: for dose-response profile: rat IDE activation, a-factor–based substrate. The method, boiled down: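 Rat IDE (10 µg/mL) in 0.1 M KPi pH 7.6 was preincubated 10 min at 37 °C with activator (up to 1 mM), then mixed 1:1 with a-factor–based fluorogenic substrate (50 µM final). Fluorescence (320 ex) was read over 60 min and rate taken from the 15–30 min window. Baseline was subtracted and rates normalized to trypsin/pronase E full digestion. AC50 came from best-fit curves, or [Max]50 where the curve was not sigmoidal.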

The next assay addresses T3, bovine trypsin (Bos taurus, UniProt P00760).
T3 sequence (P00760 24-246): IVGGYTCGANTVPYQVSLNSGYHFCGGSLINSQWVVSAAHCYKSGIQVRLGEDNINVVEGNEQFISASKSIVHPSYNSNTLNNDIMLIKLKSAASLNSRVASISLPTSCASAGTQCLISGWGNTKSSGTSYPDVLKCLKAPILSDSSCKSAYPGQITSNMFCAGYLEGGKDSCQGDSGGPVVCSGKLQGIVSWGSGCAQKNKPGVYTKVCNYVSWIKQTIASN
The experiment in a line: Target specificity: trypsin activity with a-factor–based peptide. It is filed as biochemical. The note with it: 100 µM compound; relative to DMSO control = 100%. The method, boiled down:
as §1

The target in assay [3] is T1, rat IDE. It is filed as biochemical. The note with it: 100 µM compound; a-factor–based substrate 50 µM; 0.1 M KPi pH 7.6; relative to DMSO-treated control = 100%. In short, it runs like this: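 Then mixed 1:1 with substrate. Fluorescence was followed for 60 min, and rates were taken from the 15–30 min window. Activity was normalized by the trypsin/pronase approach.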

Assay [4] deals with T1, rat IDE. The experiment in a line: a-Factor production bioassay. It is filed as cell-based. Conditions: 72 h, relative to DMSO-treated control.

For `O=S(=O)(O)CCCc1cccc2ccccc12` [Compound 1], the Vmax on rat IDE [1] worked out at 194.1 ± 5.85 nmol/min/mg. For the same compound, the “% Activity Ste23p” value at Ste23p stood at 112.0 ± 5.4%. Also, the Saturation of activation result at rat IDE [2] (highest concentration tested 1 mM) was “not achieved”. For the same compound, the dose-response profile entry at rat IDE [2] is “classic sigmoidal dose-responses”. Besides, the “% Activity Trypsin” value at bovine trypsin is 94.2 ± 0.3%. In addition, the “% Activity IDE” value at rat IDE [3] came to 195.4 ± 12.2%.

As to `Cn1ncc2c(NCCc3ccccc3)nc(Cl)nc21` [Compound 2], the Vmax on rat IDE [1] is reported as 164.2 ± 6.4 nmol/min/mg. Besides, the “IDE-mediated a-factor production in vivo” value at rat IDE [4] (100 µM compound) is on record as “reduced the yield of a-factor produced”. On Ste23p, the “% Activity Ste23p” value was 117.2 ± 2.8%. Moreover, the dose-response profile entry at rat IDE [2] is recorded as “classic sigmoidal dose-responses”. Also, at bovine trypsin, the “% Activity Trypsin” value came out at 115.1 ± 3.9%. In addition, on rat IDE [3], the “% Activity IDE” value is 170.3 ± 16.0%.

Consider `O=S(=O)(O)c1cc(O)c2c(O)c(N=Nc3cccc4ccccc34)c(S(=O)(=O)O)cc2c1` [Compound 3], for which, at rat IDE [4] (100 µM compound), the “IDE-mediated a-factor production in vivo” value is “enhanced a-factor production in vivo”. Also, at Ste23p, the “% Activity Ste23p” value was found to be 90.4 ± 0.6%. Also, the dose-response profile entry at rat IDE [2] is given as “inverted bell-shaped activation curve”. In addition, the “% Activity Trypsin” value on bovine trypsin was 99.3 ± 2.2%. In addition, the “% Activity IDE” value at rat IDE [3] is given as 356.0 ± 16.0%.

With `Nc1nc(SCc2ccccc2Cl)cc(C(=O)O)n1` [Compound 5], on rat IDE [1], the Vmax is recorded as 127.8 ± 10.41 nmol/min/mg. Further, at rat IDE [4] (12.5 µM compound), the “IDE-mediated a-factor production in vivo” value is recorded as “enhanced a-factor production in vivo”. Moreover, the “% Activity Ste23p” value on Ste23p turned out to be 103.4 ± 1.6%. The dose-response profile entry on rat IDE [2] is “inverted bell-shaped activation curve”. Besides, at bovine trypsin, the “% Activity Trypsin” value amounted to 94.3 ± 5.4%. For the same compound, on rat IDE [3], the “% Activity IDE” value is recorded as 263.5 ± 1.0%.

As to `O=C(CCN1CC2CCC(CC2)C1)c1cccs1` [Compound 6], the Vmax on rat IDE [1] is reported as 176.3 ± 7.35 nmol/min/mg. At rat IDE [4] (50 µM compound), the “IDE-mediated a-factor production in vivo” value was “enhanced a-factor production in vivo”. The “% Activity Ste23p” value on Ste23p stood at 82 ± 0.3%. On rat IDE [2], the dose-response profile entry is listed as “classic sigmoidal dose-responses”. For the same compound, the “% Activity Trypsin” value at bovine trypsin worked out at 111.5 ± 2.8%. Further, the “% Activity IDE” value at rat IDE [3] was 230.7 ± 13.5%.

As to `O=C(O)c1ccc(Oc2nc3ccccc3s2)cc1` [Compound 7], the Vmax on rat IDE [1] is recorded as 194.1 ± 13.81 nmol/min/mg. The “IDE-mediated a-factor production in vivo” value on rat IDE [4] (100 µM compound) is on record as “reduced the yield of a-factor produced”. In addition, at Ste23p, the “% Activity Ste23p” value is 102.1 ± 1.7%. Also, on rat IDE [2], the dose-response profile result is given as “classic sigmoidal dose-responses”. Further, on bovine trypsin, the “% Activity Trypsin” value amounted to 111.0 ± 1.2%. In addition, the “% Activity IDE” value on rat IDE [3] is reported as 186.6 ± 7.4%.

Take `O=[N+]([O-])/C=C/c1cc2ccccc2[nH]1` [Compound 8]: on rat IDE [1], the Vmax was determined as 185.0 ± 9.73 nmol/min/mg. Further, the “IDE-mediated a-factor production in vivo” value on rat IDE [4] (25 µM compound) is “enhanced a-factor production in vivo”. In addition, at Ste23p, the “% Activity Ste23p” value is given as 80.1 ± 6.0%. Besides, the dose-response profile entry on rat IDE [2] is on record as “inverted bell-shaped activation curve”. For the same compound, the “% Activity Trypsin” value at bovine trypsin stood at 101.8 ± 1.8%. Further, the “% Activity IDE” value at rat IDE [3] stood at 195.0 ± 14.0%.

The Vmax is the top rate of the reaction or transport when substrate is in excess.
